Reference: ChEMBL document CHEMBL1148609, “Orally active purine-based inhibitors of the heat shock protein 90” (J Med Chem, 2006)
Calls of active or inactive are those of the source. No cut-off for these calls is given here.

What was measured:
MCF7 = experiment: Growth inhibition in breast cancer MCF7 cell line by MTS assay; assay type: functional, cell-based; settings: Homo sapiens
Outline: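 MCF-7 breast cancer cells exposed to compound for 5 days, then MTS added and formazan read at 490 nm. […] Values are the mean of at least three independent observations.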

[1] = Half life in BALB/c mice at 10 mg/kg, iv; assay type: ADME, organism-based; parameters: dose 10 mg/kg, route intravenous; settings: mouse, in vivo
Outline: (§1)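 Balb/C mice, three dosed orally by gavage (5-20 mL/kg) and three intravenously; H3PO4 salts formulated as a phosphatidylcholine/water dispersion. Six blood samples collected, the last 4 h postdose. Plasma levels measured by HPLC (detection limit 0.5 µg/mL).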

[2] = Volume of distribution in BALB/c mice at 10 mg/kg, iv; assay type: ADME, organism-based; parameters: dose 10 mg/kg, route intravenous; settings: mouse, in vivo, read-out: Vdss; outline: as §1
[3] = Cmax in BALB/c mice at 100 mg/kg, po; assay type: ADME, organism-based; parameters: dose 100 mg/kg, route oral; settings: mouse, in vivo; outline: as §1
[4] = Tmax in BALB/c mice at 100 mg/kg, po; assay type: ADME, organism-based; parameters: dose 100 mg/kg, route oral; settings: mouse, in vivo; outline: as §1
Mus musculus [5] = experiment: (§2) AUC in BALB/c mice at 100 mg/kg, po; assay type: ADME, organism-based, Plasma; parameters: dose 100 mg/kg, route oral; settings: in vivo; outline: as §1
[6] = Half life in BALB/c mice at 100 mg/kg, po; assay type: ADME, organism-based; parameters: dose 100 mg/kg, route oral; settings: mouse, in vivo; outline: as §1
Mus musculus [7] = experiment: (§3) Bioavailability in BALB/c mice at 100 mg/kg, po; assay type: ADME, organism-based; settings: in vivo; outline: as §1
Mus musculus [8] = experiment: Tumor growth inhibition in murine xenograft model using N87 stomach cancer cell line at 200 mg/kg/day, po; assay type: functional, organism-based; settings: NCI-N87
Outline: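 Female nu/nu athymic mice, 6-8 weeks old, implanted sc in the flank with N87 tumor fragments (~2 mm³) or 5 × 10⁶ cells. Established tumors of 50-200 mm³ used, n = 6-10 per group. H3PO4 salt given orally at 1 × 200 or 2 × 100 mg/kg/day, 5 days/week; vehicle-dosed controls. Caliper volumes (l × w²)/2 taken twice weekly.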

Mus musculus [9] = experiment: Degradation of HER2 in A549 tumor xenograft at 200 mg/kg, po; assay type: functional, organism-based; parameters: dose 200 mg/kg
Outline: (§4)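 Female nu/nu athymic mice (6-8 weeks old) carrying subcutaneous A549 lung cancer xenografts received a single oral gavage dose of the H₃PO₄ salt (200 mg/kg), formulated as a phosphatidylcholine/water dispersion. Mice were sacrificed at 6, 24 or 48 h, and tumors were harvested. HER-2, pHER-2, pAKT, pRaf and Hsp70 levels were assessed by Western blot.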

Mus musculus [10] = experiment: Upregulation of Hsp70 in A549 tumor xenograft at 200 mg/kg, po; assay type: functional, organism-based; parameters: dose 200 mg/kg; outline: as §4
A549 = experiment: Degradation of pHER2 in A549 tumor xenograft at 200 mg/kg, po; assay type: functional, organism-based; parameters: dose 200 mg/kg; settings: Mus musculus; outline: as §4
Mus musculus [11] = experiment: Degradation of pAKT in A549 tumor xenograft at 200 mg/kg, po; assay type: functional, organism-based; parameters: dose 200 mg/kg; outline: as §4
Mus musculus [12] = experiment: Degradation of pRaf in A549 tumor xenograft at 200 mg/kg, po; assay type: functional, organism-based; parameters: dose 200 mg/kg; outline: as §4
[13] = biological target: Heat shock protein HSP 90-alpha (Homo sapiens) (UniProt P07900); experiment: Hsp90 inhibition measured as HER-2 degradation in MCF-7 cells
Mus musculus [14] = experiment: Upregulation of Hsp70 in murine N87 xenograft model at (2*200 mg/kg/day), po; assay type: functional, organism-based
[15] = Clearance in BALB/c mice at 10 mg/kg, iv; assay type: ADME, organism-based; parameters: dose 10 mg/kg, route intravenous; settings: mouse, in vivo; outline: as §1
[16] = as §2; assay type: ADME, organism-based, Plasma; parameters: dose 100 mg/kg, route oral; settings: BALB/c, mouse, plasma; outline: as §1
[17] = as §3; assay type: ADME, organism-based; settings: BALB/c, mouse, in vivo; outline: as §1
Mus musculus [18] = experiment: Degradation of pHER2 in murine N87 xenograft model at (2*200 mg/kg/day), po; assay type: functional, organism-based
Outline: (§5)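 Mice bearing N87 gastric tumor xenografts (high HER-2) given the H3PO4 salt orally at 2 × 200 or 2 × 100 mg/kg/day for 3 days. Reference arm received 17-AAG ip at 90 mg/kg once daily. Animals sacrificed 24 h after the last dose and client proteins in tumor lysates assessed by Western blot.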

Mus musculus [19] = experiment: Degradation of pAKT in murine N87 xenograft model at (2*200 mg/kg/day), po; assay type: functional, organism-based; outline: as §5
Mus musculus [20] = experiment: Degradation of pRaf in murine N87 xenograft model at (2*200 mg/kg/day), po; assay type: functional, organism-based; outline: as §5
Mus musculus [21] = experiment: Degradation of HER2 in murine N87 xenograft model at (2*200 mg/kg/day), po; assay type: functional, organism-based; outline: as §5
Mus musculus [22] = experiment: Degradation of PI3K in murine N87 xenograft model at (2*200 mg/kg/day), po; assay type: functional, organism-based; outline: as §5

Which IC50 (MCF7) does the source give for `C#CCCCn1c(Sc2cc(OC)ccc2I)nc2c(N)ncnc21` here?
The IC50 was 0.7 µM.

For `CCC(C)NCCCn1c(Sc2cc(OC)ccc2I)nc2c(N)ncnc21` (stereo not drawn), which IC50 (MCF7) is on record?
The IC50 was 0.2 µM.

What about the half-life [1] of the same molecule?
Its half-life is 1.3 h.

And the Vd [2]?
Its Vd is 3.4 L/kg.

What about the Cmax [3] of the same molecule?
Its Cmax is 4.8 µg/mL.

And the Tmax [4]?
Its Tmax is 0.5 h.

And the AUC (Mus musculus [5])?
Its AUC is 380 µg·min/mL.

What about the half-life [6] of the same molecule?
Its half-life is 0.7 h.

And the F (Mus musculus [7])?
Its F is 28%.

And the Activity (Mus musculus [8])?
The Activity was “Active”.

For `C#CCCCn1c(Sc2cc(OC)c(OC)c(OC)c2Cl)nc2c(N)nc(F)nc21`, which IC50 (MCF7) is on record?
The IC50 was 1.2 µM.

Which IC50 (MCF7) does the source give for `COc1ccc(I)c(Sc2nc3c(N)ncnc3n2CCNCC(C)(C)C)c1` here?
The IC50 was 0.5 µM.

And the Activity (Mus musculus [8])?
Its Activity is “Active”.

For `COc1ccc(I)c(Sc2nc3c(N)ncnc3n2CCCNC(C)(C)C)c1`, which IC50 (MCF7) is on record?
Its IC50 is 0.2 µM.

With `COc1ccc(I)c(Sc2nc3c(N)ncnc3n2CCNCC(C)C)c1` as the molecule, how does the IC50 (MCF7) read?
Its IC50 is 0.2 µM.

What about the Activity (Mus musculus [9]) of the same molecule?
Its Activity is “Active”.

And the Activity (Mus musculus [10])?
Its Activity is “Active”.

And the Activity (A549)?
Its Activity is “Active”.

What about the Activity (Mus musculus [11]) of the same molecule?
The Activity was “Active”.

And the Activity (Mus musculus [12])?
Its Activity is “Active”.

What about the IC50 [13] of the same molecule?
The IC50 was 0.1 µM.

With `COc1ccc(I)c(Sc2nc3c(N)ncnc3n2CCCNC(C)C)c1` as the molecule, how does the Activity (Mus musculus [14]) read?
Its Activity is “Active”.

What about the IC50 (MCF7) of the same molecule?
Its IC50 is 0.6 µM.

And the clearance [15]?
The clearance was 3.72 L/h/kg.

And the half-life [1]?
Its half-life is 4.2 h.

And the Vd [2]?
The Vd was 22 L/kg.

And the Cmax [3]?
Its Cmax is 4.7 µg/mL.

And the Tmax [4]?
The Tmax was 0.5 h.

And the AUC [16]?
The AUC was 7.5 µg·h/mL.

What about the half-life [6] of the same molecule?
Its half-life is 1.5 h.

What about the bioavailability [17] of the same molecule?
The bioavailability was 55%.

And the Activity (Mus musculus [8])?
Its Activity is “Active”.

And the Activity (Mus musculus [18])?
The Activity was “Active”.

What about the Activity (Mus musculus [19]) of the same molecule?
Its Activity is “Active”.

And the Activity (Mus musculus [20])?
The Activity was “Active”.

And the Activity (Mus musculus [21])?
Its Activity is “Active”.

What about the Activity (Mus musculus [22]) of the same molecule?
Its Activity is “inactive”.

With `CCC(CC)NCCCn1c(Sc2cc(OC)ccc2I)nc2c(N)ncnc21` as the molecule, how does the IC50 (MCF7) read?
Its IC50 is 0.2 µM.
